Experimental data as given in ChEMBL document CHEMBL3585335, “Isolation and Synthetic Diversification of Jadomycin 4-Amino-l-phenylalanine” (J Nat Prod, 2015).
The source made the active and inactive calls.

Experiments:
Escherichia coli [1] = experiment: Effect on Copper-mediated Escherichia coli pUC19 DNA cleavage at 100 uM by gel-electrophoresis analysis
Escherichia coli [2] = experiment: Effect on Copper-mediated Escherichia coli pBR322 DNA cleavage at 100 uM by gel-electrophoresis analysis
Escherichia coli [3] = experiment: Effect on photodynamic inactivation in Escherichia coli pUC19 DNA assessed as photo-mediated DNA cleavage at 10 to 100 uM by ethidium bromide gel-electrophoresis analysis
CCRF-CEM = experiment: Cytotoxicity against human CCRF-CEM cells assessed as cell growth at 1 x 10^-5 M; assay type: functional, cell-based
Procedure, shortened: (§1)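 Run by the NCI Developmental Therapeutics Program (DTP) as its one-dose screen across the 60 human tumour cell line panel.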

HL-60(TB) = experiment: Cytotoxicity against human HL-60(TB) cells assessed as cell growth at 1 x 10^-5 M; assay type: functional, cell-based
Procedure, shortened: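 Run by the NCI Developmental Therapeutics Program (DTP) within its 60 human tumour cell line one-dose screen.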

K562 = experiment: Cytotoxicity against human K562 cells assessed as cell growth at 1 x 10^-5 M; assay type: functional, cell-based; procedure, shortened: as §1
MOLT-4 = experiment: Cytotoxicity against human MOLT4 cells assessed as cell growth at 1 x 10^-5 M; assay type: functional, cell-based; procedure, shortened: as §1
SR = experiment: Cytotoxicity against human SR cells assessed as cell growth at 1 x 10^-5 M; assay type: functional, cell-based; procedure, shortened: as §1
A549 = experiment: Cytotoxicity against human A549 cells assessed as cell growth at 1 x 10^-5 M; assay type: functional, cell-based; procedure, shortened: as §1
HOP-62 = experiment: Cytotoxicity against human HOP62 cells assessed as cell growth at 1 x 10^-5 M; assay type: functional, cell-based; procedure, shortened: as §1
HOP-92 = experiment: Cytotoxicity against human HOP92 cells assessed as cell growth at 1 x 10^-5 M; assay type: functional, cell-based; procedure, shortened: as §1
NCI-H226 = experiment: Cytotoxicity against human NCI-H226 cells assessed as cell growth at 1 x 10^-5 M; assay type: functional, cell-based; procedure, shortened: as §1
NCI-H23 = experiment: Cytotoxicity against human NCI-H23 cells assessed as cell growth at 1 x 10^-5 M; assay type: functional, cell-based; procedure, shortened: as §1
NCI-H322M = experiment: Cytotoxicity against human NCI-H322M cells assessed as cell growth at 1 x 10^-5 M; assay type: functional, cell-based; procedure, shortened: as §1
NCI-H460 = experiment: Cytotoxicity against human NCI-H460 cells assessed as cell growth at 1 x 10^-5 M; assay type: functional, cell-based; procedure, shortened: as §1
NCI-H522 = experiment: Cytotoxicity against human NCI-H522 cells assessed as cell growth at 1 x 10^-5 M; assay type: functional, cell-based; procedure, shortened: as §1
COLO 205 = experiment: Cytotoxicity against human COLO205 cells assessed as cell growth at 1 x 10^-5 M; assay type: functional, cell-based; procedure, shortened: as §1
HCC 2998 = experiment: Cytotoxicity against human HCC2998 cells assessed as cell growth at 1 x 10^-5 M; assay type: functional, cell-based; procedure, shortened: as §1
HCT-116 = experiment: Cytotoxicity against human HCT116 cells assessed as cell growth at 1 x 10^-5 M; assay type: functional, cell-based; procedure, shortened: as §1
HCT-15 = experiment: Cytotoxicity against human HCT15 cells assessed as cell growth at 1 x 10^-5 M; assay type: functional, cell-based; procedure, shortened: as §1
HT-29 = experiment: Cytotoxicity against human HT-29 cells assessed as cell growth at 1 x 10^-5 M; assay type: functional, cell-based; procedure, shortened: as §1
KM12 = experiment: Cytotoxicity against human KM12 cells assessed as cell growth at 1 x 10^-5 M; assay type: functional, cell-based; procedure, shortened: as §1
SW-620 = experiment: Cytotoxicity against human SW620 cells assessed as cell growth at 1 x 10^-5 M; assay type: functional, cell-based
Procedure, shortened: (§2)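 Tested by the NCI Developmental Therapeutics Program in its one-dose screen across the 60 human tumour cell line panel.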

SF-268 = experiment: Cytotoxicity against human SF268 cells assessed as cell growth at 1 x 10^-5 M; assay type: functional, cell-based; procedure, shortened: as §1
SF-295 = experiment: Cytotoxicity against human SF295 cells assessed as cell growth at 1 x 10^-5 M; assay type: functional, cell-based; procedure, shortened: as §1
SF-539 = experiment: Cytotoxicity against human SF539 cells assessed as cell growth at 1 x 10^-5 M; assay type: functional, cell-based; procedure, shortened: as §1
SNB-19 = experiment: Cytotoxicity against human SNB19 cells assessed as cell growth at 1 x 10^-5 M; assay type: functional, cell-based; procedure, shortened: as §1
SNB-75 = experiment: Cytotoxicity against human SNB75 cells assessed as cell growth at 1 x 10^-5 M; assay type: functional, cell-based; procedure, shortened: as §1
U-251 = experiment: Cytotoxicity against human U251 cells assessed as cell growth at 1 x 10^-5 M; assay type: functional, cell-based; procedure, shortened: as §2
LOX IMVI = experiment: Cytotoxicity against human LOXIMVI cells assessed as cell growth at 1 x 10^-5 M; assay type: functional, cell-based; procedure, shortened: as §1
Malme-3M = experiment: Cytotoxicity against human MALME-3M cells assessed as cell growth at 1 x 10^-5 M; assay type: functional, cell-based; procedure, shortened: as §1
M14 = experiment: Cytotoxicity against human M14 cells assessed as cell growth at 1 x 10^-5 M; assay type: functional, cell-based; procedure, shortened: as §1
MDA-MB-435 = experiment: Cytotoxicity against human MDA-MB-435 cells assessed as cell growth at 1 x 10^-5 M; assay type: functional, cell-based; procedure, shortened: as §1
SK-MEL-2 = experiment: Cytotoxicity against human SK-MEL-2 cells assessed as cell growth at 1 x 10^-5 M; assay type: functional, cell-based; procedure, shortened: as §1
SK-MEL-28 = experiment: Cytotoxicity against human SK-MEL-28 cells assessed as cell growth at 1 x 10^-5 M; assay type: functional, cell-based; procedure, shortened: as §1
SK-MEL-5 = experiment: Cytotoxicity against human SK-MEL-5 cells assessed as cell growth at 1 x 10^-5 M; assay type: functional, cell-based; procedure, shortened: as §1
UACC-257 = experiment: Cytotoxicity against human UACC257 cells assessed as cell growth at 1 x 10^-5 M; assay type: functional, cell-based; procedure, shortened: as §2
UACC-62 = experiment: Cytotoxicity against human UACC62 cells assessed as cell growth at 1 x 10^-5 M; assay type: functional, cell-based; procedure, shortened: as §2
IGROV-1 = experiment: Cytotoxicity against human IGROV1 cells assessed as cell growth at 1 x 10^-5 M; assay type: functional, cell-based; procedure, shortened: as §1
OVCAR-3 = experiment: Cytotoxicity against human OVCAR3 cells assessed as cell growth at 1 x 10^-5 M; assay type: functional, cell-based; procedure, shortened: as §1
OVCAR-4 = experiment: Cytotoxicity against human OVCAR4 cells assessed as cell growth at 1 x 10^-5 M; assay type: functional, cell-based; procedure, shortened: as §1
OVCAR-5 = experiment: Cytotoxicity against human OVCAR5 cells assessed as cell growth at 1 x 10^-5 M; assay type: functional, cell-based; procedure, shortened: as §1
OVCAR-8 = experiment: Cytotoxicity against human OVCAR8 cells assessed as cell growth at 1 x 10^-5 M; assay type: functional, cell-based; procedure, shortened: as §1
NCI/ADR-RES = experiment: Cytotoxicity against human NCI-ADR-RES cells assessed as cell growth at 1 x 10^-5 M; assay type: functional, cell-based; procedure, shortened: as §1
SK-OV-3 = experiment: Cytotoxicity against human SKOV3 cells assessed as cell growth at 1 x 10^-5 M; assay type: functional, cell-based; procedure, shortened: as §1
786-0 = experiment: Cytotoxicity against human 786-0 cells assessed as cell growth at 1 x 10^-5 M; assay type: functional, cell-based; procedure, shortened: as §1
A498 = experiment: Cytotoxicity against human A498 cells assessed as cell growth at 1 x 10^-5 M; assay type: functional, cell-based; procedure, shortened: as §1
ACHN = experiment: Cytotoxicity against human ACHN cells assessed as cell growth at 1 x 10^-5 M; assay type: functional, cell-based; procedure, shortened: as §1
CAKI-1 = experiment: Cytotoxicity against human Caki1 cells assessed as cell growth at 1 x 10^-5 M; assay type: functional, cell-based; procedure, shortened: as §1
RXF 393 = experiment: Cytotoxicity against human RXF393 cells assessed as cell growth at 1 x 10^-5 M; assay type: functional, cell-based; procedure, shortened: as §1
SN12C = experiment: Cytotoxicity against human SN12C cells assessed as cell growth at 1 x 10^-5 M; assay type: functional, cell-based; procedure, shortened: as §1
TK-10 = experiment: Cytotoxicity against human TK10 cells assessed as cell growth at 1 x 10^-5 M; assay type: functional, cell-based; procedure, shortened: as §2
UO-31 = experiment: Cytotoxicity against human UO31 cells assessed as cell growth at 1 x 10^-5 M; assay type: functional, cell-based; procedure, shortened: as §2
PC-3 = experiment: Cytotoxicity against human PC3 cells assessed as cell growth at 1 x 10^-5 M; assay type: functional, cell-based; procedure, shortened: as §1
DU-145 = experiment: Cytotoxicity against human DU145 cells assessed as cell growth at 1 x 10^-5 M; assay type: functional, cell-based; procedure, shortened: as §1
MCF7 = experiment: Cytotoxicity against human MCF7 cells assessed as cell growth at 1 x 10^-5 M; assay type: functional, cell-based; procedure, shortened: as §1
MDA-MB-231 = experiment: Cytotoxicity against human MDA-MB-231 cells assessed as cell growth at 1 x 10^-5 M; assay type: functional, cell-based; procedure, shortened: as §1
Hs-578T = experiment: Cytotoxicity against human Hs578T cells assessed as cell growth at 1 x 10^-5 M; assay type: functional, cell-based; procedure, shortened: as §1
BT-549 = experiment: Cytotoxicity against human BT549 cells assessed as cell growth at 1 x 10^-5 M; assay type: functional, cell-based; procedure, shortened: as §1
T47D = experiment: Cytotoxicity against human T47D cells assessed as cell growth at 1 x 10^-5 M; assay type: functional, cell-based; procedure, shortened: as §2
MDA-MB-468 = experiment: Cytotoxicity against human MDA-MB-468 cells assessed as cell growth at 1 x 10^-5 M; assay type: functional, cell-based; procedure, shortened: as §1

CCCCCCCCC(=O)Nc1ccc(C[C@H]2C(=O)OC3c4cc(C)cc(O)c4C4=C(C(=O)c5c(O[C@H]6C[C@@H](O)[C@@H](O)[C@H](C)O6)cccc5C4=O)N32)cc1 (stereo partly specified)
inactive: Activity (Escherichia coli [1]) | Activity (Escherichia coli [2]) | Activity (Escherichia coli [3]) | growth inhibition (GI) (CCRF-CEM) | growth inhibition (GI) (HL-60(TB)) | growth inhibition (GI) (K562) | growth inhibition (GI) (MOLT-4) | growth inhibition (GI) (SR) | growth inhibition (GI) (A549) | growth inhibition (GI) (HOP-62) | growth inhibition (GI) (HOP-92) | growth inhibition (GI) (NCI-H226) | growth inhibition (GI) (NCI-H23) | growth inhibition (GI) (NCI-H322M) | growth inhibition (GI) (NCI-H460) | growth inhibition (GI) (NCI-H522) | growth inhibition (GI) (COLO 205) | growth inhibition (GI) (HCC 2998) | growth inhibition (GI) (HCT-116) | growth inhibition (GI) (HCT-15) | growth inhibition (GI) (HT-29) | growth inhibition (GI) (KM12) | growth inhibition (GI) (SW-620) | growth inhibition (GI) (SF-268) | growth inhibition (GI) (SF-295) | growth inhibition (GI) (SF-539) | growth inhibition (GI) (SNB-19) | growth inhibition (GI) (SNB-75) | growth inhibition (GI) (U-251) | growth inhibition (GI) (LOX IMVI) | growth inhibition (GI) (Malme-3M) | growth inhibition (GI) (M14) | growth inhibition (GI) (MDA-MB-435) | growth inhibition (GI) (SK-MEL-2) | growth inhibition (GI) (SK-MEL-28) | growth inhibition (GI) (SK-MEL-5) | growth inhibition (GI) (UACC-257) | growth inhibition (GI) (UACC-62) | growth inhibition (GI) (IGROV-1) | growth inhibition (GI) (OVCAR-3) | growth inhibition (GI) (OVCAR-4) | growth inhibition (GI) (OVCAR-5) | growth inhibition (GI) (OVCAR-8) | growth inhibition (GI) (NCI/ADR-RES) | growth inhibition (GI) (SK-OV-3) | growth inhibition (GI) (786-0) | growth inhibition (GI) (A498) | growth inhibition (GI) (ACHN) | growth inhibition (GI) (CAKI-1) | growth inhibition (GI) (RXF 393) | growth inhibition (GI) (SN12C) | growth inhibition (GI) (TK-10) | growth inhibition (GI) (UO-31) | growth inhibition (GI) (PC-3) | growth inhibition (GI) (DU-145) | growth inhibition (GI) (MCF7) | growth inhibition (GI) (MDA-MB-231) | growth inhibition (GI) (Hs-578T) | growth inhibition (GI) (BT-549) | growth inhibition (GI) (T47D) | growth inhibition (GI) (MDA-MB-468)
